Measurements taken from ChEMBL document CHEMBL4145466, “Design, synthesis, and biological evaluation of novel combretastatin A-4 thio derivatives as microtubule targeting agents” (Eur J Med Chem, 2018).
Active and inactive are the calls of the source. No cut-off for these calls is given here.

What was measured:
[1] = Cytotoxicity against human CCD39Lu cells after 48 hrs by MTT assay; assay type: cell-based
Procedure, shortened: (§1)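 Cells in DMEM with 10% FBS were plated at 2 × 10^4 per well and left overnight, then treated for 48 h at 0.6–20 µM (six concentrations) from 10 mM DMSO stocks. MTT was added for 2 h, and formazan was dissolved in DMSO and read at 570 nm. Viability was expressed as % of control, with IC50 taken from dose-response curves. Results are mean ± SD of three independent experiments.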

[2] = system: MCF7; assay: Cytotoxicity against human MCF7 cells after 48 hrs by MTT assay; assay type: functional, cell-based; settings: MCF7, 48 h; procedure, shortened: as §1
[3] = system: Tubulin; assay: Inhibition of tubulin polymerization in human HaCaT cells assessed as perturbation in cytoskeleton structure at 1 uM after 24 hrs by Hoechst 33258/FITC staining-based […]; assay type: cell-based
Procedure, shortened: (§2)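 Cells seeded at 12.5 × 10^4 per well and exposed to 1 µM compound for 24 h. Nuclei were stained with Hoechst 33258 (10 µg/mL, 30 min, 37 °C), then fixed in 4% formaldehyde/PBS (15 min, RT). Cells were permeabilized with 1% Triton X-100, blocked with 2% BSA/PBS for 1 h, and incubated with anti-α-tubulin-FITC (1:50) overnight at 4 °C. Imaged by fluorescence microscopy.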

[4] = system: A-431; assay: Cell cycle arrest in human A431 cells assessed as accumulation of cells at G2/M phase at 0.1 to 1 uM after 24 hrs by propidium iodide staining-based FACS analysis; assay type: functional
Procedure, shortened: (§3)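 Cells were seeded at 5 × 10^5 per well in DMEM with 10% FBS and left overnight, then exposed to 0.1, 0.5 or 1 µM for 24 h. DMSO served as the negative control and 50 nM camptothecin as the positive control. Cells were trypsinized, fixed in 70% ethanol for 30 min at 4 °C, stained with 50 µg/mL PI plus 100 µg/mL RNase A for 30 min in the dark, and analysed by flow cytometry. Results are mean ± SD of three experiments, compared by ANOVA with Dunnett's test.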

[5] = system: MDA-MB-231; assay: Induction of apoptosis in human MDA-MB-231 cells assessed as increase in histone-associated DNA fragments in oligonucleosomes at 0.1 uM after 24 hrs by ELISA; assay type: functional, cell-based
Procedure, shortened: (§4)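 Cells (2 × 10^4) were incubated for 24 h at 0.1, 0.5 or 1 µM, lysed and centrifuged. Supernatants went onto a streptavidin plate with anti-histone-biotin and anti-DNA-peroxidase for 2 h, followed by ABTS for 30 min and a reading at 405 nm. Nucleosome content was expressed as an enrichment factor, as mean ± SD of three experiments.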

[6] = system: SK-OV-3; assay: Induction of apoptosis in human SKOV3 cells after 24 hrs by FITC Annexin V/propidium iodide staining-based FACScan flow cytometric analysis; assay type: functional, cell-based
Procedure, shortened: (§5)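 After 24 h of compound exposure, 1 × 10^6 cells were labelled with annexin V-FITC and PI for 15 min at 25 °C in the dark. They were read on a FACScan with 488 nm excitation, detecting FITC at 525 nm and PI at 620 nm. Results are mean ± SD of three independent experiments, with Dunnett's test against control.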

[7] = system: MDA-MB-231; assay: Induction of apoptosis in human MDA-MB-231 cells assessed as increase in histone-associated DNA fragments in mononucleosomes at 0.1 uM after 24 hrs by ELISA; assay type: functional, cell-based; procedure, shortened: as §4
[8] = system: A-431; assay: Induction of apoptosis in human A431 cells assessed as increase in histone-associated DNA fragments in mononucleosomes at 0.1 uM after 24 hrs by ELISA; assay type: functional, cell-based; procedure, shortened: as §4
[9] = Inhibition of porcine tubulin polymerization after 1 hr by spectrophotometric analysis; parameters: species or system Sus scrofa
Procedure, shortened: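 Polymerization was started by shifting from 4 °C to 37 °C, and absorbance was followed at 37 °C for 60 min. The vehicle served as control.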

[10] = system: A-431; assay: Induction of apoptosis in human A431 cells assessed as increase in histone-associated DNA fragments in oligonucleosomes at 0.1 uM after 24 hrs by ELISA; assay type: functional, cell-based; procedure, shortened: as §4
[11] = system: MDA-MB-231; assay: Cytotoxicity against human MDA-MB-231 cells after 48 hrs by MTT assay; assay type: functional, cell-based; settings: MDA-MB-231, 48 h; procedure, shortened: as §1
[12] = system: MCF7; assay: Induction of apoptosis in human MCF7 cells assessed as increase in histone-associated DNA fragments in oligonucleosomes at 0.1 uM after 24 hrs by ELISA; assay type: functional, cell-based; procedure, shortened: as §4
[13] = system: Tubulin; assay: Inhibition of tubulin polymerization in human HaCaT cells assessed as micronuclei formation at 1 uM after 24 hrs by ELISA; assay type: cell-based
[14] = system: A-431; assay: Cytotoxicity against human A431 cells after 48 hrs by MTT assay; assay type: functional, cell-based; settings: A-431, 48 h; procedure, shortened: as §1
[15] = system: SK-OV-3; assay: Cytotoxicity against human SKOV3 cells after 48 hrs by MTT assay; assay type: functional, cell-based; settings: SK-OV-3, 48 h; procedure, shortened: as §1
[16] = system: Tubulin; assay: Inhibition of tubulin polymerization in human HaCaT cells assessed as perturbation in cytoskeleton structure at 1 uM after 24 hrs by ELISA; assay type: cell-based
[17] = system: HaCaT; assay: Induction of apoptosis in human HaCaT cells assessed as increase in histone-associated DNA fragments in mononucleosomes at 0.1 uM after 24 hrs by ELISA; assay type: cell-based
Procedure, shortened: (§6)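 HaCaT cells (2 × 10^4), grown in DMEM with 10% FBS, penicillin/streptomycin and 2 mM L-glutamine, exposed to compound (DMSO stock) for 24 h. Cells lysed, supernatant taken after centrifugation and incubated 2 h on a streptavidin-coated plate with anti-histone-biotin and anti-DNA-peroxidase. ABTS added for 30 min, A405 read. Output is enrichment factor vs control, mean ± SD of three independent experiments.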

[18] = system: MCF7; assay: Induction of apoptosis in human MCF7 cells assessed as increase in histone-associated DNA fragments in mononucleosomes at 0.1 uM after 24 hrs by ELISA; assay type: functional, cell-based; procedure, shortened: as §4
[19] = system: HaCaT; assay: Induction of apoptosis in human HaCaT cells assessed as increase in histone-associated DNA fragments in oligonucleosomes at 0.1 uM after 24 hrs by ELISA; assay type: cell-based; procedure, shortened: as §6
[20] = system: HeLa; assay: Cytotoxicity against human HeLa cells after 48 hrs by MTT assay; assay type: functional, cell-based; procedure, shortened: as §1
[21] = system: SK-OV-3; assay: Cell cycle arrest in human SKOV3 cells assessed as accumulation of cells at G2/M phase at 0.1 to 1 uM after 24 hrs by propidium iodide staining-based FACS analysis; assay type: functional; procedure, shortened: as §3
[22] = system: MDA-MB-231; assay: Cell cycle arrest in human MDA-MB-231 cells assessed as accumulation of cells at G2/M phase at 0.1 to 1 uM after 24 hrs by propidium iodide staining-based FACS analysis; assay type: functional; procedure, shortened: as §3
[23] = system: MCF7; assay: Induction of apoptosis in human MCF7 cells after 24 hrs by FITC Annexin V/propidium iodide staining-based FACScan flow cytometric analysis; assay type: functional, cell-based; procedure, shortened: as §5
[24] = system: HeLa; assay: Induction of apoptosis in human HeLa cells assessed as increase in histone-associated DNA fragments in mononucleosomes at 0.1 uM after 24 hrs by ELISA; assay type: functional, cell-based; procedure, shortened: as §4
[25] = system: HaCaT; assay: Cytotoxicity against human HaCaT cells after 48 hrs by MTT assay; assay type: cell-based; procedure, shortened: as §1
[26] = system: Tubulin; assay: Inhibition of tubulin polymerization in human HaCaT cells assessed as micronuclei formation at 1 uM after 24 hrs by Hoechst 33258/FITC staining-based […]; assay type: cell-based; procedure, shortened: as §2
[27] = system: A-431; assay: Induction of apoptosis in human A431 cells after 24 hrs by FITC Annexin V/propidium iodide staining-based FACScan flow cytometric analysis; assay type: functional, cell-based; procedure, shortened: as §5
[28] = system: HeLa; assay: Induction of apoptosis in human HeLa cells after 24 hrs by FITC Annexin V/propidium iodide staining-based FACScan flow cytometric analysis; assay type: functional, cell-based; procedure, shortened: as §5
[29] = system: SK-OV-3; assay: Induction of apoptosis in human SKOV3 cells assessed as increase in histone-associated DNA fragments in oligonucleosomes at 0.1 uM after 24 hrs by ELISA; assay type: functional, cell-based; procedure, shortened: as §4
[30] = system: SK-OV-3; assay: Induction of apoptosis in human SKOV3 cells assessed as increase in histone-associated DNA fragments in mononucleosomes at 0.1 uM after 24 hrs by ELISA; assay type: functional, cell-based; procedure, shortened: as §4
[31] = system: A549; assay: Cytotoxicity against human A549 cells after 48 hrs by MTT assay; assay type: functional, cell-based; settings: A549, 48 h
[32] = system: HeLa; assay: Induction of apoptosis in human HeLa cells assessed as increase in histone-associated DNA fragments in oligonucleosomes at 0.1 uM after 24 hrs by ELISA; assay type: functional, cell-based; procedure, shortened: as §4
[33] = system: HaCaT; assay: Cell cycle arrest in human HaCaT cells assessed as accumulation of cells at G2/M phase at 0.1 to 1 uM after 24 hrs by propidium iodide staining-based FACS analysis; procedure, shortened: as §3
[34] = system: HaCaT; assay: Induction of apoptosis in human HaCaT cells after 24 hrs by FITC Annexin V/propidium iodide staining-based FACScan flow cytometric analysis; assay type: cell-based; procedure, shortened: as §5
[35] = system: MCF7; assay: Cell cycle arrest in human MCF7 cells assessed as accumulation of cells at G2/M phase at 0.1 to 1 uM after 24 hrs by propidium iodide staining-based FACS analysis; assay type: functional; procedure, shortened: as §3
[36] = system: MDA-MB-231; assay: Induction of apoptosis in human MDA-MB-231 cells after 24 hrs by FITC Annexin V/propidium iodide staining-based FACScan flow cytometric analysis; assay type: functional, cell-based; procedure, shortened: as §5

Compound: COc1ccc(/C=C\c2cc(OC)c(OC)c(OC)c2)cc1O [COMBRETASTATIN A4]
- IC50 [1]: 9 nM
- IC50 [2]: 170 nM
- inhibition (INH) [3]: Active
- Activity [4]: Active
- Activity [5]: Active
- Activity [6]: Dose-dependent effect
- Activity [7]: Active
- Activity [8]: Active
- IC50 [9]: 2720 nM
- Activity [10]: Active
- IC50 [11]: 560 nM
- Activity [12]: Active
- inhibition (INH) [13]: Active
- IC50 [14]: 250 nM
- IC50 [15]: 380 nM
- inhibition (INH) [16]: Active
- Activity [17]: Toxic
- Activity [18]: Active
- Activity [19]: Toxic
- IC50 [20]: 110 nM
- Activity [21]: Active
- Activity [22]: Active
- Activity [23]: Dose-dependent effect
- Activity [24]: Active
- IC50 [25]: 190 nM
- inhibition (INH) [26]: Active
- Activity [27]: Dose-dependent effect
- Activity [28]: Dose-dependent effect
- Activity [29]: Active
- Activity [30]: Active
- IC50 [31]: > 20000 nM
- Activity [32]: Active
- Activity [33]: Toxic
- Activity [34]: Dose-dependent effect
- Activity [35]: Active
- Activity [36]: Dose-dependent effect
